Assay [1] concerns Proteus mirabilis. Briefly: Minimum inhibitory concentration against Proteus mirabilis delta 89. Format: functional.
Assay [2] relates to Escherichia coli. Briefly: Antibacterial activity againist Escherichia coli 120 infected NMRI mice after peroral administration. Format: functional. The settings on record: po. The gist of the method: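 ED50 in NMRI mice infected intraperitoneally with E. coli 120; compound given orally immediately and 5 h after infection.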
Assay [3] deals with Klebsiella aerogenes. Nature of the assay: Minimum inhibitory concentration of compound against Enterobacter aerogenes delta 220. Format: functional.
Assay [4] has as its system Salmonella typhimurium. Briefly: Minimum inhibitory concentration of compound against Salmonella Typhimurium delta 119. Format: functional, Salmonella enterica subsp. enterica serovar Typhimurium. The settings on record: Salmonella enterica.
For assay [5], the system named is Escherichia coli. Briefly: Minimum inhibitory concentration of compound against Escherichia coli delta 120. Format: functional.
The test system of assay [6] is Klebsiella pneumoniae. Briefly: Minimum inhibitory concentration of compound against Klebsiella pneumoniae delta 217. Format: functional.
Assay [7] has as its system Neisseria gonorrhoeae. Nature of the assay: Minimum inhibitory concentration of compound against Neisseria gonorrhoeae AS 7720. Format: functional. The gist of the method: (§1)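 Agar dilution on Kellogg agar, 10⁶ colony forming units, incubated 20 h at 36 °C in 5% CO₂; MIC is the lowest concentration giving no visible growth.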
Assay [8] concerns Neisseria gonorrhoeae. Nature of the assay: Minimum inhibitory concentration of compound against Neisseria gonorrhoeae W2. Format: functional. Summed up: as §1

Converted amounts (≈) assume the structure as drawn.

As to `Cc1ccc(S(=O)(=O)N2N=Cc3c(C)ccc(C)c3B2O)cc1`, the MIC in assay [1], in assay [3], in assay [4], in assay [5] and in assay [6] was above 50 µg/mL throughout. In addition, the ED50 in assay [2] was above 600 mg/kg.

As to `CCc1cc2c(s1)C=NN(S(=O)(=O)c1ccccc1Cl)B2O`, the MIC was 0.39 µg/mL (≈ 1.1 µM) in assay [1]; 0.5 µg/mL (≈ 1.41 µM) in assay [7]; 1 µg/mL (≈ 2.82 µM) in assay [8]; 12.5 µg/mL (≈ 35.2 µM) in assay [3]; 0.78 µg/mL (≈ 2.2 µM) in assay [4]; 3.12 µg/mL (≈ 8.8 µM) in assay [5]. Moreover, in assay [6], the lowest concentration to inhibit growth (MIC) was 0.31 µg/mL (≈ 0.874 µM). In addition, it took a dose of 49 mg/kg to reach the 50% effect level in assay [2] (ED50).

As to `Cc1ccc(S(=O)(=O)N2N=Cc3cc(Br)ccc3B2O)cc1`, the MIC is 1.56 µg/mL (≈ 4.12 µM) in assay [1]; 1 µg/mL (≈ 2.64 µM) in assay [7]; 2 µg/mL (≈ 5.28 µM) in assay [8]; above 50 µg/mL in assay [3]; 6.25 µg/mL (≈ 16.5 µM) in assay [4]; 25 µg/mL (≈ 66 µM) in assay [5]. The compound further registered a minimal inhibitory concentration (MIC) in assay [6] of 6.25 µg/mL (≈ 16.5 µM). Further, the 50% effective dose (ED50) in assay [2] was around 40 mg/kg.

For the compound `CC(=O)Nc1ccc(S(=O)(=O)N2N=Cc3sc(Br)cc3B2O)c(Cl)c1`, the MIC in assay [1] came to 6.25 µg/mL (≈ 13.5 µM); in assay [7], 1 µg/mL (≈ 2.16 µM); in assay [8] it was 1 µg/mL (≈ 2.16 µM); in assay [3], 25 µg/mL (≈ 54 µM); in assay [4], 3.12 µg/mL (≈ 6.75 µM); in assay [5] it was 50 µg/mL (≈ 108 µM). The same compound displayed an MIC in assay [6] of 3.12 µg/mL (≈ 6.75 µM). The ED50 in assay [2] came to 208 mg/kg.

Regarding `Cc1ccc(S(=O)(=O)N2N=Cc3cc(N(C)C)ccc3B2O)cc1`, in assay [2], the ED50 was above 300 mg/kg. The MIC in assay [4] and in assay [5] was above 50 µg/mL each time.

With `O=S(=O)(c1cc(Cl)c(Cl)cc1Cl)N1N=Cc2c(F)cccc2B1O`, the MIC in assay [1] was 25 µg/mL (≈ 61.4 µM); in assay [3], above 50 µg/mL; in assay [4], above 50 µg/mL; in assay [5], above 50 µg/mL; in assay [6] it was above 50 µg/mL. In assay [2], this compound gave an ED50 above 300 mg/kg.

The compound `Cc1ccc(S(=O)(=O)N2N=Cc3c(Cl)cc(Cl)cc3B2O)cc1` came in with an ED50 in assay [2] above 100 mg/kg. The MIC in assay [4] and in assay [5] was above 50 µg/mL in each case.

Take `Cc1ccc(S(=O)(=O)N2N=Cc3cc(Cl)ccc3B2O)cc1`: the MIC in assay [1] was 3.12 µg/mL (≈ 9.32 µM); in assay [7], 1 µg/mL (≈ 2.99 µM); in assay [8] it was 2 µg/mL (≈ 5.98 µM); in assay [3] it was above 50 µg/mL; in assay [4] it was 3.12 µg/mL (≈ 9.32 µM); in assay [5] it was 25 µg/mL (≈ 74.7 µM). For the same compound, the MIC in assay [6] amounted to 6.25 µg/mL (≈ 18.7 µM). The ED50 in assay [2] is around 20 mg/kg.

Regarding `Cc1ccc(S(=O)(=O)N2N=Cc3c(F)cccc3B2O)cc1`, the MIC was 3.12 µg/mL (≈ 9.81 µM) in assay [1]; 2 µg/mL (≈ 6.29 µM) in assay [7]; 8 µg/mL (≈ 25.1 µM) in assay [8]; above 50 µg/mL in assay [3]; 25 µg/mL (≈ 78.6 µM) in assay [4]; above 50 µg/mL in assay [5]. In addition, the MIC in assay [6] turned out to be 25 µg/mL (≈ 78.6 µM). This compound showed an ED50 in assay [2] of 5 mg/kg.

`O=[N+]([O-])c1ccc(S(=O)(=O)N2N=Cc3cc(Br)ccc3B2O)cc1`: the MIC in assay [1] is 3.12 µg/mL (≈ 7.61 µM); in assay [7], 1 µg/mL (≈ 2.44 µM); in assay [8] it was 8 µg/mL (≈ 19.5 µM); in assay [3], above 50 µg/mL; in assay [4] it was 3.12 µg/mL (≈ 7.61 µM); in assay [5], 6.25 µg/mL (≈ 15.2 µM). In assay [6], this compound showed an MIC of 0.78 µg/mL (≈ 1.9 µM). The compound also had an ED50 in assay [2] of around 25 mg/kg.

`Cc1ccc(S(=O)(=O)N2N=Cc3c(Cl)cccc3B2O)cc1` displayed an ED50 in assay [2] of around 100 mg/kg. The MIC in assay [4] and in assay [5] was above 50 µg/mL throughout.

As to `Cc1ccc(S(=O)(=O)N2N=Cc3cc(F)ccc3B2O)cc1`, the MIC in assay [1] is 6.25 µg/mL (≈ 19.6 µM); in assay [7], 2 µg/mL (≈ 6.29 µM); in assay [8], 8 µg/mL (≈ 25.1 µM); in assay [3] it was above 50 µg/mL; in assay [4], 6.25 µg/mL (≈ 19.6 µM); in assay [5], 25 µg/mL (≈ 78.6 µM). In assay [6], 6.25 µg/mL (≈ 19.6 µM) was the least that counted as inhibitory (MIC). The compound also displayed an ED50 in assay [2] of around 25 mg/kg.

Regarding `CCCS(=O)(=O)N1N=Cc2sc(C)cc2B1O`, the MIC in assay [1] came out at 0.78 µg/mL (≈ 2.87 µM); in assay [7] it was 1 µg/mL (≈ 3.67 µM); in assay [8] it was 1 µg/mL (≈ 3.67 µM); in assay [3], 3.12 µg/mL (≈ 11.5 µM); in assay [4], 0.78 µg/mL (≈ 2.87 µM); in assay [5], 1.56 µg/mL (≈ 5.73 µM). It took 0.39 µg/mL (≈ 1.43 µM) to inhibit growth in assay [6] (MIC). The same compound yielded an ED50 in assay [2] of 4.5 mg/kg.

Turning to `Cc1ccc(S(=O)(=O)N2N=Cc3c(Br)cccc3B2O)cc1`, the ED50 in assay [2] is above 100 mg/kg. Further, the MIC in assay [4] and in assay [5] was above 50 µg/mL in each case.

For `Cc1ccc(S(=O)(=O)N2N=Cc3ccc(Br)cc3B2O)cc1`, the MIC in assay [1] is 12.5 µg/mL (≈ 33 µM); in assay [7], 2 µg/mL (≈ 5.28 µM); in assay [8], 8 µg/mL (≈ 21.1 µM); in assay [3], above 50 µg/mL; in assay [4], 6.25 µg/mL (≈ 16.5 µM); in assay [5] it was 50 µg/mL (≈ 132 µM). In addition, inhibition of growth in assay [6] (MIC) required 6.25 µg/mL (≈ 16.5 µM). In addition, the ED50 in assay [2] was around 30 mg/kg.

For the compound `Cc1cc2c(s1)C=NN(S(=O)(=O)c1ccccc1Cl)B2O`, the MIC in assay [1] is 1.56 µg/mL (≈ 4.58 µM); in assay [7] it was 0.5 µg/mL (≈ 1.47 µM); in assay [8] it was 0.5 µg/mL (≈ 1.47 µM); in assay [3], 12.5 µg/mL (≈ 36.7 µM); in assay [4], 1.56 µg/mL (≈ 4.58 µM); in assay [5], 12.5 µg/mL (≈ 36.7 µM). This compound had an MIC in assay [6] of 1.56 µg/mL (≈ 4.58 µM). Besides, in assay [2], the 50% effect level (ED50) was put at a dose of 49 mg/kg.

Turning to `Cc1ccc2c(c1)C=NN(S(=O)(=O)N(C)C)B2O`, the MIC in assay [1] was 6.25 µg/mL (≈ 23.4 µM); in assay [7] it was 8 µg/mL (≈ 29.9 µM); in assay [8] it was 8 µg/mL (≈ 29.9 µM); in assay [3] it was above 50 µg/mL; in assay [4], 12.5 µg/mL (≈ 46.8 µM); in assay [5], above 50 µg/mL. The same compound had an MIC in assay [6] of 6.25 µg/mL (≈ 23.4 µM).

With `Cc1ccc(S(=O)(=O)N2N=Cc3sc(Cl)cc3B2O)cc1`, the MIC in assay [1] came out at 1.56 µg/mL (≈ 4.58 µM); in assay [7], 1 µg/mL (≈ 2.94 µM); in assay [8] it was 1 µg/mL (≈ 2.94 µM); in assay [3] it was 50 µg/mL (≈ 147 µM); in assay [4], 5 µg/mL (≈ 14.7 µM); in assay [5] it was 25 µg/mL (≈ 73.4 µM). Also, 2.5 µg/mL (≈ 7.34 µM) was the least that counted as inhibitory in assay [6] (MIC). The compound further returned an ED50 in assay [2] of 28 mg/kg.

One may read the MIC as the least concentration at which growth counts as inhibited. Low readings indicate a more susceptible organism, high ones a less susceptible organism. The ED50 is the dose that gives a 50% effect, or the effect in half of the subjects. Low values mean greater potency, high ones weaker potency.

Values taken from ChEMBL document CHEMBL1122708, “Preparation and antibacterial activities of new 1,2,3-diazaborine derivatives and analogues” (1984).
